Measured values published in publication PMC3149845 (The Journal of neuroscience : the official journal of the …, 2011).
Peptide text beside a SMILES is read from it.

Key:
[1] = molecular target: hTas1R2:S40T/I67S+hTas1R3 (Homo sapiens, UniProt Q8TE23, I67S/S40T); assay: Ca2+ mobilization, mutated human receptor; type: cell-based; details: aspartame 10mM, neotame 1mM, sucralose 2 mM; compared with hTas1R2/hTas1R3
Summary of the method: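 Mutant hTas1R2 with hTas1R3 and Gα16-gust44 in HEK293E cells (50,000/well, 0.06 μg each plasmid per well); 44 h post-transfection, loaded with 3 μM Fluo-4 AM in HBSS/20 mM HEPES for 1 h. Fluorescence (ex 488/em 525 nm) recorded every 2 s, tastant at 30 s, 150 s further. ΔF/F normalized to the hTas1R2/hTas1R3 sucralose (2 mm) maximum; three independent experiments; one-way ANOVA with Tukey test.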

smTas1R2/hTas1R3 = molecular target: T1, smTas1R2/hTas1R3 (Saimiri sciureus, UniProt A3QP08); assay: Ca2+ mobilization, mismatched receptor; type: cell-based, human/squirrel monkey; details: aspartame 10mM, neotame 1mM, sucralose 2 mM, D-tryptophan 5mM, sucrose 150mM
T1 sequence (A3QP08 20-834): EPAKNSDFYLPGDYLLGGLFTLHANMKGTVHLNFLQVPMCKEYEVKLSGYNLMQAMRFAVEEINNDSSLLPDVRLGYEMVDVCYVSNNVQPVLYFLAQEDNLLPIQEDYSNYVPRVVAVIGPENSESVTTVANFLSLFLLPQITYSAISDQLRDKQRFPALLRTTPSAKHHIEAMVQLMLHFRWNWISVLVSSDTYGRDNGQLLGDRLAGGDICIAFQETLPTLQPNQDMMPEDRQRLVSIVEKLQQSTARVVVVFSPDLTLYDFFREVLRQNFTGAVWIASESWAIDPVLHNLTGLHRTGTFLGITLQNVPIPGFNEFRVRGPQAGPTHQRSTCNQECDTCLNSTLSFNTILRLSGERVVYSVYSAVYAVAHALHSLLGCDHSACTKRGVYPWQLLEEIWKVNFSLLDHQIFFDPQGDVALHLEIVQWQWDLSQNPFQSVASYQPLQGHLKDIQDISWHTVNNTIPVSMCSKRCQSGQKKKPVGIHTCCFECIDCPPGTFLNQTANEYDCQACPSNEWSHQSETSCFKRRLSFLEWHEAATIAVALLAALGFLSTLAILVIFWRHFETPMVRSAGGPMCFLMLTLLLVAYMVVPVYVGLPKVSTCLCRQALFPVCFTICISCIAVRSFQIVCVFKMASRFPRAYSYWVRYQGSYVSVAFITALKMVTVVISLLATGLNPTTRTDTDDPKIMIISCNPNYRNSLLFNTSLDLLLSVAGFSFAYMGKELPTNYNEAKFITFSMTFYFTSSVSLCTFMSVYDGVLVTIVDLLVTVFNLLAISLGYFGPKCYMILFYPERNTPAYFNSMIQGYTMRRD
T1 sequence (Q7RTX0 21-852 partner): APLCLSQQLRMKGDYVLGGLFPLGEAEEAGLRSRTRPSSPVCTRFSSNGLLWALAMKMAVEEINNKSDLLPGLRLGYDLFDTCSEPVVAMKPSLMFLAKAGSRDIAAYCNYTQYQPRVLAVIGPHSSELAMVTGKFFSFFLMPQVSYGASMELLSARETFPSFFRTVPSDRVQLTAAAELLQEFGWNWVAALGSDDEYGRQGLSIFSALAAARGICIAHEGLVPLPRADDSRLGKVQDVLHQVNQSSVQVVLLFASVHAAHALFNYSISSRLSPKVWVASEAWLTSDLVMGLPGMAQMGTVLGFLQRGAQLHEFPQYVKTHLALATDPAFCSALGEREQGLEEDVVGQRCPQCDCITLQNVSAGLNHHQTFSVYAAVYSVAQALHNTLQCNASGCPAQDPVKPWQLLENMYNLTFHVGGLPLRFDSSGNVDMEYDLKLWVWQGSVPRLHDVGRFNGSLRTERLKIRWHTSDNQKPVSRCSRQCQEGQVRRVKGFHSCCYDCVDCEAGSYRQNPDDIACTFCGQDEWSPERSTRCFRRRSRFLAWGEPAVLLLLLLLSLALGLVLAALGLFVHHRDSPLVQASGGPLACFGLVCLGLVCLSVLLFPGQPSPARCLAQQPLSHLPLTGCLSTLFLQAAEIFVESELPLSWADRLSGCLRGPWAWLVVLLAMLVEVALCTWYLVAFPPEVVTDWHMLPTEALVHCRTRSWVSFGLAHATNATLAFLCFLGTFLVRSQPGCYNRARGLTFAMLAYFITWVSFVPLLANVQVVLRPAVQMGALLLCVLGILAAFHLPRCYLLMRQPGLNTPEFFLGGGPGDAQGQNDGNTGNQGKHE
Summary of the method: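 HEK293E cells grown at 37°C in Opti-MEM with 5% FBS and seeded at 50,000/well. Cells co-lipofected with Tas1R plasmids and Gα16-gust44 (0.06 μg each per well); medium changed at 20 h, assayed 24 h later. Cells loaded 1 h with Fluo-4 AM in HEPES-buffered HBSS. Tastant added at 30 s; fluorescence (ex 488/em 525 nm) read every 2 s for 150 s more. ΔF/F normalised to human receptor maximal sucralose response; mean ± SEM, three independent experiments.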

Sequence of hTas1R2:S40T/I67S+hTas1R3 (Q8TE23 20-839 S40T/I67S, one chain of several): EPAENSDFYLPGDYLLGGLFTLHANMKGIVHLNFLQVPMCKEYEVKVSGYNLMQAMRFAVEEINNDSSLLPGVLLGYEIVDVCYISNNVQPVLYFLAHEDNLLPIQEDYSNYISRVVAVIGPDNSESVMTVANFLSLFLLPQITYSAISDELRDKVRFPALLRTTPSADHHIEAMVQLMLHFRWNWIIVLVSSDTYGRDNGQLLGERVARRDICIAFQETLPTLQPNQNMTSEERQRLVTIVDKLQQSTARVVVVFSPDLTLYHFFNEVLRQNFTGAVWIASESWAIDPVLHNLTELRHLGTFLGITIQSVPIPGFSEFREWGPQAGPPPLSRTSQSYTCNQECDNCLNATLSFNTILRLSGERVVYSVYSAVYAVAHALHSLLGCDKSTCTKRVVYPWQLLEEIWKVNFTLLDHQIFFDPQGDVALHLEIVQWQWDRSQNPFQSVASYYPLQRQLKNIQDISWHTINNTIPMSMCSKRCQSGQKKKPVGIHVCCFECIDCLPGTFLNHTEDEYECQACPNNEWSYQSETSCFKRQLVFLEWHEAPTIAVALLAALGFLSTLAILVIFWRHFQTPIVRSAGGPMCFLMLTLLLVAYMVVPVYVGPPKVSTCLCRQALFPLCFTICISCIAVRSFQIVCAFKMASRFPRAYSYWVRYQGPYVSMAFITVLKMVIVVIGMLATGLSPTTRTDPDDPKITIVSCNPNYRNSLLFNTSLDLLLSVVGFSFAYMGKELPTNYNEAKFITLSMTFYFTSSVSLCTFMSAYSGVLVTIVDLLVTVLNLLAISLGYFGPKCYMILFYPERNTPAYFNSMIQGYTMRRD

Row | Structure (SMILES) | calcium response to sweetener [1] | calcium response to sweetener (smTas1R2/hTas1R3)
1 | COC(=O)[C@H](Cc1ccccc1)NC(=O)[C@@H](N)CC(=O)O [aspartame, L-α-aspartly-L-phenylalanine methyl ester] (H-Asp-Phe-OMe) | greater than multiple mutants that contained the D142E mutant | –
2 | OC[C@H]1O[C@H](O[C@]2(CCl)O[C@H](CCl)[C@@H](O)[C@@H]2O)[C@H](O)[C@@H](O)[C@H]1Cl [sucralose] | – | remained intact or reduced
